The nature of data set [1]: In-house data on metabolic clearance routes and plasma protein binding. It is filed as in vitro ADME.
A short description of data set [2]: Population PK model. It is filed as in vivo, human. The method in brief: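 Pooled Part I and II plasma concentrations (5–65 mg single doses; 10–40 mg once daily) were fitted with a three-compartment model. It had first-order absorption with lag, a dose-dependent bioavailability power model (relative bioavailability at 5 mg fixed to 1), and volumes per kg bodyweight. Slow peripheral volume and bioavailability were allowed to change between first dose and steady state. Interindividual variability was on Vc, CL, Frel, ka and Alag, with additive log-scale error. Estimates carry 90% CI, with visual predictive checks from 1,000 simulations.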

Data set [3] has as its system whole blood neutrophil elastase (NE) activity. Briefly: Whole blood NE activity. It is filed as in vivo, human. The method in brief: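 Part II only: healthy males on 10, 25 or 40 mg once daily for 21 or 28 days, or placebo (pooled). Whole-blood NE activity was expressed as percent change from each subject's baseline, […]. The 25 and 40 mg cohorts had follow-up visits up to 1 month after leaving the unit. ANC-normalized activity was fitted with a transit-compartment maturation model in which plasma concentration inhibits entry into the first compartment via a sigmoid Hill function. Blood neutrophil half-life was fixed from literature and maximal inhibition was fixed at complete.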

Data set [4] deals with activation of NSPs (NE, Pr3, and CatG) in human primary bone marrow-derived CD34+ neutrophil progenitor cells. To be noted: cited from earlier work.
The nature of data set [5]: Safety and tolerability in healthy subjects. Format: in vivo, human.
The nature of data set [6]: AZD7986 plasma pharmacokinetics. It is filed as in vivo, human. Put shortly: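 Healthy male subjects received oral AZD-class test compound. In Part I, single doses of 5–65 mg were given to cohorts of nine, three of them on placebo, with plasma sampled up to 96 h. In Part II, 10, 25 or 40 mg were given once daily for 21 or 28 days, with sampling up to 24 h after the first dose and 96 h after the last. Steady state was checked from predose levels on Days 18–20 and 21/28. Parameters came from noncompartmental analysis.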

For data set [7], the system named is efflux transporters. The data set can be described thus: In-house data on efflux transporter substrate status. It is filed as in vitro ADME.
Data set [8] relates to DPP1. To be noted: once daily, 21 days of dosing; cited from earlier work.
For data set [9] the following is noted: cited from earlier work.
The test system of data set [10] is NSP activity. To be noted: 21 days of dosing; cited from earlier work.
Where [11] appears, read: between first dose and steady state.

“Also recorded” adds a separate entry of the source. Read-outs that look alike come from different tables or passages of the source.

As a reminder, the Hill coefficient is a measure of the steepness of the concentration-response curve. A word on the IC50: it is the concentration that inhibits the measured activity by half. For orientation: half-life means how long it takes for the measured level to halve.

Consider `Cn1c(=O)oc2ccc(-c3ccc(C[C@@H](C#N)NC(=O)[C@@H]4CNCCCO4)cc3)cc21` [AZD7986], for which the “Saturable metabolic clearance routes or plasma protein binding” value in data set [1] is “does not indicate”. Further, the “Increase in oral bioavailability” value in [2] (between 5 and 65 mg, power model) was ~2 fold. Moreover, in [2] (setting [11]), the “Fsteadystate_change, percent change in bioavailability” value is 24.3% and the “Vp,slow,steadystate_change, percent change in volume of slowly equilibrating tissue compartment” value is reported as 34%. Also, in [2] (population PK model estimate), the “Alag, absorption lag time” value is on record as 0.159 h; the “CL, apparent clearance from central compartment” value is given as 12.0 L/h; the “IIV Alag, interindividual variability in Alag” value is reported as 21.3%; the “IIV CL, interindividual variability in CL” value was 22.2%. Further, in [2] (population PK model estimate), the “IIV Frel, interindividual variability in Frel” value is 18.2%; the “IIV Vc, interindividual variability in Vcentral” value is listed as 53.6%; the “IIV ka, interindividual variability in ka” value is given as 28.8%; the “Qfast, apparent intercompartmental clearance between plasma and rapidly equilibrating tissues” value is 122 L/h. In [2] (population PK model estimate), the “Qslow, apparent intercompartmental clearance between plasma and slowly equilibrating tissues” value is listed as 14.7 L/h; the “Vc, apparent volume per kg bodyweight of central plasma compartment” value is recorded as 0.368 L/kg; the “Vp,fast, apparent volume per kg bodyweight of rapidly equilibrating tissue compartment” value was 2.45 L/kg; the “ka, absorption rate constant” value is 0.809 h⁻¹. For the same molecule, the “Fslope, slope parameter for bioavailability vs. dose power model” value in data set [2] (relative to 5 mg single dose) is 0.228. The “Vp,slow, apparent volume per kg bodyweight of slowly equilibrating tissue compartment” value in [2] (single dose, population PK model estimate) is reported as 1.97 L/kg. The “Observed reduction of whole blood NE activity, on average” value in [3] (40 mg dose group, 28 days once daily) is listed as “more than 50%”. Moreover, the “Recovery of NE activity after cessation of dosing” value in data set [3] (25 and 40 mg cohorts, follow-up visits) is “recovers once treatment is stopped”. Also, the “IIV IC50, interindividual variability in IC50” value in data set [3] (PK-PD model) turned out to be 33.3%. In addition, the “nH, Hill coefficient” value in data set [3] (PK-PD model, Imax fixed to 1 (100%)) was 0.697. The “Average time to steady state of whole blood NE activity after initiation of dosing” value in data set [3] (implied by estimated MTT, N and PK) is “about 25 days”. Moreover, the “Start of response in whole blood NE activity after treatment initiation” value in data set [3] (three active doses compared to placebo) is listed as ~12 days. In data set [4] (NE, Pr3 and CatG), the Hill coefficient is reported as ~0.65. The “Extent of inhibition of activation of all three NSPs” value in data set [4] (concentration-dependent) is “completely inhibit”. In addition, in data set [4] (read-out: IC50 for inhibition of NSP activation, NE, Pr3 and CatG), the half-inhibitory concentration (IC50) is 60 to 200 nM. The “Discontinuation of treatment due to skin AE of lichenoid drug eruption” value in data set [5] (25 mg, Day 13) is “One subject”. Moreover, in [5] (Part II, 40 mg, number of subjects), the “Skin findings of special interest seen in the highest dose group” value is recorded as “four”. In [5] (Part II, number of subjects), the “Skin findings of special interest seen in subjects treated with AZD7986” value is listed as “five of the six”. The “Effect on the number of neutrophils in blood” value in data set [5] (Part II, repeated dosing) is recorded as “no clinically significant effect”. In data set [5] (Parts I and II), the “Clinical laboratory results, 12-lead ECGs, telemetry results” value was “No trends were observed”; the Infection risk entry was “no signal of increased infection risk”; the Serious adverse events entry was “No serious adverse events”. Also, in [5] (gingival probing), the “Mild gingival bleeding, AZD7986 versus placebo” value is given as “no difference”. Moreover, the Overall tolerability result in data set [5] (single doses 5-65 mg, once daily 10-40 mg for 21 or 28 days) is given as “well tolerated”. Besides, the half-life in data set [6] (male, human, plasma, po, Terminal half-life, after a single oral dose) lay within 20 to 26 h. The “Time of maximum plasma levels (Cmax) after dosing” value in [6] (oral dosing, healthy subjects) is 0.5 to 1.5 h. Moreover, the “Substrate for efflux transporters” value in [7] is “may be a substrate for efflux transporters”.

With `CC[C@@H](/C=C/C(=O)N1CCc2ccccc21)NC(=O)C1(N)CCOCC1` [GSK2793660], in [8], the “DPP1 inhibition in whole blood” value is on record as “sustained inhibition; also recorded: sustained, near‐complete”. The half-life in [9] (administered once daily) is 1.5 h. Moreover, in data set [9], the “Cases of skin desquamation” value was “seven”; the “Downstream effect reported on skin” value is “epidermal desquamation on palmar and plantar surfaces”. For the same molecule, the “Effect on NSP activity” value in data set [10] is on record as “no clear effect”.

Source of the values: paper PMC6282495 (Clinical Pharmacology and Therapeutics, 2018).
